# Source: PubChem BioAssay
# Calls of active or inactive are those of the source.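 Rule for the calls, unless noted: active = NADPH fluorescence slope more negative than the mean of all samples by about 3 SD, 99.7% confidence; inactive = the rest.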
# Key:
# [1] = inhibitors of TNFa-induced NFkB p65 translocation, primary screen, imaging, HUVEC, MLSMR starter and 10KST1 sets (AID 438;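 active = inhibition above 20% together with a positive visual image hit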;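 note: compound added about 3h40 before a 20 min TNFalpha stimulation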;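 for inhibition: signal is the nuclear over cytoplasmic p65 intensity ratio per well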); conditions: HUVEC TNFa-induced p65 nuclear translocation; cell count: measured here: nuclei count (cytotoxicity indicator), at 2.08 µM; inhibition: at 2 µM, stronger effect = higher value, 0% TNFa-plus-vehicle, 100% no-TNFa wells
# [2] = endothelial E-selectin expression blockers – imaging, HUVEC, immunofluorescence, MLSMR starter and 10KST1 sets, primary screen (AID 487;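 active = visually confirmed hit in the image check and inhibition above 20%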;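 for inhibition: signal is fraction of cell area covered by stained E-selectin grains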;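 for nuclei count: 100% = median nuclei count of all wells on the same plate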); conditions: HUVEC TNFalpha-induced E-selectin immunofluorescence imaging, at 2 µM; inhibition: stronger effect = higher value; nuclei count: measured here: cell number, toxicity
# [3] = Primary imaging screen for DUSP6 inhibitors that restore phospho-Erk in transfected HeLa cells, chemical complementation (AID 609;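 active = compounds giving at least 50% inhibition in the cell-based MKP-3 phosphatase rescue imaging test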;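 for inhibition: phospho-Erk level distribution per well compared with pooled transfected vehicle control wells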); conditions: HeLa MKP-3 transfected, phospho-Erk imaging KS statistic, at 10 µM, cells stimulated with TPA for 15 min
# [4] = molecular target: Dual specificity protein phosphatase 6 (Homo sapiens) (UniProt Q16828); experiment: as above; conditions: HeLa MKP-3 transfected, phospho-Erk imaging KS statistic; at 10 µM; stronger effect = higher value; cells stimulated with TPA for 15 min
# Sequence of Dual specificity protein phosphatase 6 (Homo sapiens) (Q16828 whole entry, looked up): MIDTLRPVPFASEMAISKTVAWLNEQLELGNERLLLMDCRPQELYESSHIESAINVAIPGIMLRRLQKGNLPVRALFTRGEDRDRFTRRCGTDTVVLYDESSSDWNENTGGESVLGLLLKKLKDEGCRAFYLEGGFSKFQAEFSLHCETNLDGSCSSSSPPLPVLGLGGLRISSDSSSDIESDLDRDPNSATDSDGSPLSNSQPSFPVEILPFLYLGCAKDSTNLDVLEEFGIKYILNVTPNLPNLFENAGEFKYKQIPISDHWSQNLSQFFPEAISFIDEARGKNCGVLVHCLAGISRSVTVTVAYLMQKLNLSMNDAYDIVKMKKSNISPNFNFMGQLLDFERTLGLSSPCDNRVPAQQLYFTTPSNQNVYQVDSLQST
# [5] = molecular target: Voltage-gated potassium channel subunit beta-2 (Rattus norvegicus) (UniProt P62483); experiment: inhibitors of rat Kvbeta2 reductase activity – biochemical, NADPH fluorescence, primary screen (AID 622;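 active = fluorescence slope higher than the sample average by over 3 SD, cut at about -0.22 in these data, passing the limit was not always enough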;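 note: slope of raw intensity against log time taken from 70 to 1610 s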); conditions: recombinant KvBeta, 4-cyanobenzaldehyde reduction, at 10 µM, stronger effect = higher value
# Sequence of Voltage-gated potassium channel subunit beta-2 (Rattus norvegicus) (P62483 whole entry, looked up): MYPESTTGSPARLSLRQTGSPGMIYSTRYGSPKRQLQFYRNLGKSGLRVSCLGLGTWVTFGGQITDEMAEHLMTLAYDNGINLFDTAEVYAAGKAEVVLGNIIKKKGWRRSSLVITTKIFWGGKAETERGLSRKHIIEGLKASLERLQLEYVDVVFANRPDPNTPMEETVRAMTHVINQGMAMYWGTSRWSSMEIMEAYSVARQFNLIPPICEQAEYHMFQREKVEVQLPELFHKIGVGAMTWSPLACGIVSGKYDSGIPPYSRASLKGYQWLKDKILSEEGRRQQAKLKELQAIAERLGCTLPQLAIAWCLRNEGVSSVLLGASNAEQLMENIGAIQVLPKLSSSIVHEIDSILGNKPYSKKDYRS
# [6] = molecular target: Voltage-gated potassium channel subunit beta-2 (Rattus norvegicus) (UniProt P62483); experiment: enhancers of rat Kvbeta2 NADPH turnover – biochemical, NADPH fluorescence, primary screen (AID 623); conditions: Recombinant KvBeta, NADPH fluorescence decrease slope, 10 min; at 10 µM; stronger effect = lower value;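 note: fluorescence intensity change per second fitted from 20 to 320 s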
# [7] = molecular target: Alpha-2C adrenergic receptor (Homo sapiens) (UniProt P18825); experiment: compounds altering alpha2C-coupled GIRK flux – cell-based, HEK293 alpha2C/GIRK1/2, thallium flux, primary screen (AID 624;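 active = fluorescence slope after compound addition differing from the mean of all screened samples at 99.7% confidence, in either direction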;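 note: slope of fluorescence ratio to pre-addition baseline per second over 15 to 24 s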); conditions: thallium flux BTC fluorescence, at 10 µM, actives lie on both sides
# Sequence of Alpha-2C adrenergic receptor (Homo sapiens) (P18825 whole entry, looked up): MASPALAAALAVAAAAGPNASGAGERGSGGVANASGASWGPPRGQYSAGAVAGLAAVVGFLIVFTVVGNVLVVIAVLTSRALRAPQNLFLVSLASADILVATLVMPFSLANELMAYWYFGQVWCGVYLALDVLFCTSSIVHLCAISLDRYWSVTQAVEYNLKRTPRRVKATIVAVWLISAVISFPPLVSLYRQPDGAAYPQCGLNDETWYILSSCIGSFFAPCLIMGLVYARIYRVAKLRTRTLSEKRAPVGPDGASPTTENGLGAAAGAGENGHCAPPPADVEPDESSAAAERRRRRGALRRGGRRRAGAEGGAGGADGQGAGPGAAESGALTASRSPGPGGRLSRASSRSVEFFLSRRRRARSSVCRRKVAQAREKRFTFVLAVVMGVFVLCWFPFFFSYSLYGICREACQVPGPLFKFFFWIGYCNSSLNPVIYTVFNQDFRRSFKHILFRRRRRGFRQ
# [8] = inhibitors of larval lipid processing in zebrafish, primary screen, whole organism, PED6 fluorescence, gall bladder and intestine (AID 686;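 active = a full or partial loss of lipid-probe fluorescence in the fish gall bladder, intestine or both, judged by eye; inactive = no fluorescence loss, or compound toxic to the fish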;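 note: larvae 5 to 7 days old with five fish per well; signal comes from phospholipase A2 cleavage of quenched PED6 carried via bile; overnight exposure to compound and PED6 before scoring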); conditions: Zebrafish larvae PED6 lipid processing, fluorescence scoring; screened at 20 µM (by protocol)
# How it was run: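 system = live zebrafish larvae aged 5-7 days, whole organism | probe or stimulus = ingested quenched lipid PED6 at 100 nM | doses = 20 µM single dose | timing = overnight exposure | detection = fluorescence microscopy with visual scoring of gall bladder and intestine | read-out = visual per-well fluorescence inhibition score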
# [9] = loss of swimming-algae plug formation – whole organism, Chlamydomonas reinhardtii, WT vs cilia-less mutant, absorbance, 96-well, primary screen (AID 463189;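 active = inhibition at or above 50% relative to wild type and mutant plate controls; inactive = inhibition below 50%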;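 note: 0% = wild type cc124 cells in DMSO and 100% = ciliumless bld1 mutant cells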); conditions: Chlamydomonas reinhardtii gravitaxis, OD600 absorbance, 2 days; at 10 µM; stronger effect = higher value
# [10] = measured here: cell density z-score
# [11] = measured here: nuclear c-Myc green intensity z-score
# [12] = measured here: nuclear pErk red intensity z-score, stronger effect = higher value
Compound,cell count [1],inhibition [1],inhibition [2],nuclei count [2],"z-score [3, 10]","z-score [3, 11]","z-score [3, 12]",inhibition [4],fluorescence slope [5],NADPH fluorescence slope [6],slope [7],outcome [8],inhibition [9]
CCOC(=O)CC(=O)CSc1nc2c(cc1C#N)CCCCCC2,706,-1.3% (inactive),25.1% (inactive),180%,-0.436,-0.188,-0.491,-8.95% (inactive),-0.285 (inactive),-5.2e-06 (inactive),0.00458 (inactive),inactive,0.237% (inactive)
Cc1ccc(C(=O)C2=C(O)C(=O)N(c3ncccn3)C2c2cccc(Cl)c2)o1 (stereo unspecified),472,-8.1% (inactive),-43% (inactive),177%,0.573,0.527,-0.321,0.671% (inactive),-0.287 (inactive),-2.1e-05 (inactive),0.00586 (inactive),inactive,1.33% (inactive)
N#CCSc1nc2sc3c(c2c(=O)n1C1CCCCC1)CCCC3,651,-21.9% (inactive),9.7% (inactive),167%,-0.927,0.708,1.09,3.56% (inactive),-0.354 (inactive),-1.5e-05 (inactive),0.00554 (inactive),inactive,-20.7% (inactive)
O=C(O)CC(NC(=O)COc1ccc(Cl)cc1Cl)C(=O)O (stereo unspecified),629,-19.5% (inactive),-11.7% (inactive),197%,0.18,0.773,0.0309,-9.66% (inactive),-0.404 (inactive),-7.4e-05 (inactive),0.00527 (inactive),inactive,0.167% (inactive)
Cc1ccc2[nH]c(CCN(C)C)c(CC#N)c2c1,564,4.9% (inactive),-74.2% (inactive),206%,-1.01,-0.567,1.52,18.6% (inactive),-0.364 (inactive),-2.8e-05 (inactive),0.0055 (inactive),inactive,10.4% (inactive)
COc1c(O)ccc2cnn(-c3ccccc3C)c(=O)c12,557,-2.9% (inactive),-53.4% (inactive),180%,-1.01,0.966,0.382,9.61% (inactive),-0.35 (inactive),-1.2e-05 (inactive),0.00472 (inactive),inactive,1.71% (inactive)
CCc1nc(SCc2cccnc2)c(C#N)cc1C,594,-3.5% (inactive),-81.5% (inactive),176%,0.241,-0.223,-1.08,2.46% (inactive),-0.341 (inactive),8.2e-06 (inactive),0.00538 (inactive),inactive,50.3% (active)
Cc1ccc2[nH]c3c(N4CCN(Cc5ccc6c(c5)OCO6)CC4)ncnc3c2c1,390,-21.4% (inactive),-47.6% (inactive),168%,-0.222,0.595,-3.73,-3.5% (inactive),-0.396 (inactive),-0.000159 (inactive),0.00427 (inactive),inactive; toxic,140% (active)
CCC1(C)Cc2c(sc3[nH]c(=O)[nH]c(=O)c23)CS1 (stereo unspecified),666,-8.2% (inactive),-11.4% (inactive),170%,0.81,-1.43,-0.857,1.75% (inactive),-0.519 (inactive),-4.7e-05 (inactive),0.00488 (inactive),inactive,2.21% (inactive)
CCCCOc1ccc(C(=O)OC2CC(C)N(C)CC2C)cc1 (stereo unspecified),358,-21.6% (inactive),-186% (inactive),155%,-0.354,-1.1,-0.696,-14% (inactive),-0.46 (inactive),-0.000115 (inactive),0.00554 (inactive),inactive,144% (active)
COc1ccc(C2N3CC4(C)CN2CC(C)(C3)C4O)cc1OC (stereo unspecified),348,-20.6% (inactive),-105% (inactive),122%,0.441,-1.49,-0.949,-5.26% (inactive),-0.473 (inactive),-7.1e-05 (inactive),0.00557 (inactive),inactive,37% (inactive)
S=c1[nH]nc(-c2ccco2)n1Cc1ccccc1,367,-8.2% (inactive),-105% (inactive),110%,-1.5,1.31,-1.88,11.9% (inactive),-0.477 (inactive),-0.000234 (inactive),0.00534 (inactive),inactive,-18.5% (inactive)
CCc1cccc(C)c1N(C(=O)Cn1c(=O)[nH]c2ccccc21)C(C)COC (stereo unspecified),362,-2.1% (inactive),-33.7% (inactive),97%,0.81,-0.372,0.826,5.57% (inactive),-0.546 (inactive),-4.3e-07 (inactive),0.00687 (inactive),inactive,32.6% (inactive)
Cc1noc(NS(=O)(=O)c2ccc(NC(=O)COc3ccccc3)cc2)c1C,641,-10.1% (inactive),29.8% (inactive),182%,-0.876,0.527,-0.0095,-11.5% (inactive),-0.376 (inactive),-3.7e-05 (inactive),0.00522 (inactive),inactive,4.64% (inactive)
COc1cc([C@@H]2[C@H]3CNCC=C3C(C#N)=C(N)C2(C#N)C#N)ccc1OC(C)C,520,-3.4% (inactive),-13.2% (inactive),156%,-0.404,-0.17,-2.38,2.46% (inactive),-0.251 (inactive),7.5e-06 (inactive),0.00559 (inactive),inactive,-1.69% (inactive)
O=C(Nc1cccnc1)c1cccnc1,639,0.9% (inactive),-26.7% (inactive),158%,-0.532,0.364,-0.22,0.671% (inactive),-0.534 (inactive),-3.1e-05 (inactive),0.00505 (inactive),inactive,3.69% (inactive)
COc1cccc(-c2nc(N3CC(C)CC(C)C3)c3ccccc3n2)c1O (stereo unspecified),535,-11.7% (inactive),-37.3% (inactive),180%,-0.935,0.42,2.09,-5.26% (inactive),-0.393 (inactive),-2.4e-05 (inactive),0.00414 (inactive),inactive,0.389% (inactive)
C=C(c1ccc(OCCO)cc1)c1ccc(OCCO)cc1,323,-11% (inactive),-16.1% (inactive),129%,0.426,0.397,-0.652,1.6e-07% (inactive),-0.405 (inactive),-0.000129 (inactive),0.00576 (inactive),inactive,13.7% (inactive)
O=CN1CCN(C(=O)CN2C(=O)c3ccccc3C2=O)CC1,359,-7.2% (inactive),-43.3% (inactive),161%,0.687,-0.0272,-1.29,11.4% (inactive),-0.452 (inactive),-0.000158 (inactive),0.00499 (inactive),inactive,15.5% (inactive)
COc1cc(-c2cc(C(F)(F)F)n3ncc(C(=O)O)c3n2)cc(OC)c1OC,479,-8.4% (inactive),-63% (inactive),123%,0.0221,-0.381,0.038,11.3% (inactive),-0.439 (inactive),-0.000193 (inactive),0.00431 (inactive),inactive,-8.65% (inactive)
CC1CN(c2oc(-c3cccs3)nc2C#N)CC(C)O1 (stereo unspecified),437,-13.6% (inactive),-188% (inactive),178%,-0.465,0.306,0.34,0.671% (inactive),-0.0506 (inactive),4e-07 (inactive),0.00683 (inactive),inactive,5.74% (inactive)
CC1(C)Cc2c(C#N)c(NCCc3ccccc3)nc(-c3ccco3)c2CO1,585,-9.7% (inactive),-33.8% (inactive),184%,0.597,-1.77,0.237,22.3% (inactive),-0.122 (inactive),5.1e-06 (inactive),0.00499 (inactive),inactive,34.4% (inactive)
CCOC(=O)c1c(C)[nH]sc1=S,569,-2.6% (inactive),42.2% (inactive),95.8%,-1.01,0.222,0.907,9.82% (inactive),-0.335 (inactive),-1.2e-06 (inactive),0.00974 (inactive),inactive,30.1% (inactive)
COC(=O)c1sc(NC(C)=O)c(C(=O)OC)c1C,633,-13.3% (inactive),4.8% (inactive),154%,1.36,-0.117,-1.37,6.04% (inactive),-0.516 (inactive),-9.3e-05 (inactive),0.00594 (inactive),inactive,-1.51% (inactive)
O=c1[nH]c(=O)n(Cc2ccco2)c2c1C(C(F)(F)F)(C(F)(F)F)N=C(c1ccco1)N2,505,-2.5% (inactive),-212% (inactive),132%,-0.683,-0.978,-0.242,1.75% (inactive),-0.502 (inactive),-5.4e-05 (inactive),0.00631 (inactive),inactive,-4.12% (inactive)
CCCCNC(=O)N1CCOCCOCCN(C(=O)NCCCC)CCOCC1,524,-14.1% (inactive),-164% (inactive),138%,2.57,-1.63,-0.914,31.7% (inactive),-0.55 (inactive),-2.2e-05 (inactive),0.0049 (inactive),inactive,9.99% (inactive)
c1csc(Cc2nn3c(-c4ccncc4)nnc3s2)c1,669,-1.9% (inactive),-17.9% (inactive),159%,0.0409,0.511,-0.101,-6.06% (inactive),-0.412 (inactive),-0.000115 (inactive),0.00514 (inactive),inactive,8.13% (inactive)
